Assay results published in paper PMC7881365 (Xenobiotica; the fate of foreign compounds in biological …, 2020).

Key:
Hela and SH-SY5Y cells = conditions: ref Fatokun et al. (2013; 2014); cited from earlier work
CYP1A1 = target: T1, CYP1A1 (Homo sapiens, UniProt P04798); assay type: in vitro ADME; conditions: peak intensities
T1 sequence (P04798 1-512): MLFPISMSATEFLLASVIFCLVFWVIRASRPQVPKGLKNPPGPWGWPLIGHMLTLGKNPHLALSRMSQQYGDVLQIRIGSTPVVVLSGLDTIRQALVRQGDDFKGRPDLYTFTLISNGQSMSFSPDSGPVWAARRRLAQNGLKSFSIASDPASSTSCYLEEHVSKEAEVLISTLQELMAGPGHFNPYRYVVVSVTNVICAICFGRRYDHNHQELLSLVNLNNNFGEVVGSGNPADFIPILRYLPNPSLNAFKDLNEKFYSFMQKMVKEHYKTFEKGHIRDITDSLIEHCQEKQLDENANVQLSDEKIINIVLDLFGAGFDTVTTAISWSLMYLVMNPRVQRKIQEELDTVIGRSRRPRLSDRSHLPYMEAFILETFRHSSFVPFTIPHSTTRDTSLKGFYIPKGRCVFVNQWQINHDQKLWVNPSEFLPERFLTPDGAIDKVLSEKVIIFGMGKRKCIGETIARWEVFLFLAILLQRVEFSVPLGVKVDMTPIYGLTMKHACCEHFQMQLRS
How it was run: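 Reconstituted system: purified E. coli-expressed CYP1A1 (50 pmol), NADPH-P450 reductase (100 pmol), DLPC (50 µg), no b5. Incubated with 60 µM methoxyflavone test compound at 37 °C for 20 min after 1 min preincubation, started with NADPH-generating system (0.5 mM NADP+, 5 mM glucose 6-phosphate, 0.5 unit/mL dehydrogenase). Quenched with ice-cold CH3CN and centrifuged. LC-MS/MS positive ESI; product as peak intensity, two or three determinations.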

CYP1A2 = target: T2, CYP1A2 (Homo sapiens, UniProt P05177); assay type: in vitro ADME; conditions: peak intensities
T2 sequence (P05177 1-516): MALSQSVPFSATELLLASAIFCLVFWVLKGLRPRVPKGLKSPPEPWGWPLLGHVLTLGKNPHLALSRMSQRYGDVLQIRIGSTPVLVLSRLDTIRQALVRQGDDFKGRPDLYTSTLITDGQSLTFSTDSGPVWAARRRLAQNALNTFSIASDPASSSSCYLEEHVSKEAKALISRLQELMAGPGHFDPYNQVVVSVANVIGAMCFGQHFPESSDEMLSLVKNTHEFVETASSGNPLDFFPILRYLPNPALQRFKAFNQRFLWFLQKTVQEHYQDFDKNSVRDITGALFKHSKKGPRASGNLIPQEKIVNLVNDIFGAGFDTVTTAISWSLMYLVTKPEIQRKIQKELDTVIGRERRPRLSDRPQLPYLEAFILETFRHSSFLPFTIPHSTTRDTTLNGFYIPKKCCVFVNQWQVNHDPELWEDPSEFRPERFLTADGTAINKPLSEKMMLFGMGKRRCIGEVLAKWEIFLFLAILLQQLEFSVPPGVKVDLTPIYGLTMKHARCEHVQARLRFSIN

CYP1B1.1 = target: T3, CYP1B1.1 (Homo sapiens, UniProt Q16678); assay type: in vitro ADME; conditions: peak intensities
T3 sequence (Q16678 1-543): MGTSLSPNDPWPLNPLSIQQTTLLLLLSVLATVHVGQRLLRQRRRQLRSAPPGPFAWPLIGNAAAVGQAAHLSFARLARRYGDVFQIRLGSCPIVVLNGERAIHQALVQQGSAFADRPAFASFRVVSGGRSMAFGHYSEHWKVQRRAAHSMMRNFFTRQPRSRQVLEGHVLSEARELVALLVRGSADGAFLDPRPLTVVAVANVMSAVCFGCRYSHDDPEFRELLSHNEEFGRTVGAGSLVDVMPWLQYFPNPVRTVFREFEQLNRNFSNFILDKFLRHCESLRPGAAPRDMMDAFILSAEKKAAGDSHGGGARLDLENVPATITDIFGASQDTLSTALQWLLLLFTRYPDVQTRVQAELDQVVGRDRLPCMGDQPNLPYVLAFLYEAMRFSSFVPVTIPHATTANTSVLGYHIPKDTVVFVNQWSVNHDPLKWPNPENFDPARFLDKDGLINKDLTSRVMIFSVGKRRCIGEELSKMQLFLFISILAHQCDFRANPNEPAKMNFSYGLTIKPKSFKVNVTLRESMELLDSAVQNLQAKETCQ

CYP1B1.3 = target: T4, CYP1B1.3 (Homo sapiens, UniProt Q16678); assay type: in vitro ADME; conditions: peak intensities
T4 sequence (Q16678 1-543): T3 sequence (Q16678 1-543)

CYP2B6 = target: T5, CYP2B6 (Homo sapiens, UniProt P20813); assay type: in vitro ADME; conditions: peak intensities
T5 sequence (P20813 1-491): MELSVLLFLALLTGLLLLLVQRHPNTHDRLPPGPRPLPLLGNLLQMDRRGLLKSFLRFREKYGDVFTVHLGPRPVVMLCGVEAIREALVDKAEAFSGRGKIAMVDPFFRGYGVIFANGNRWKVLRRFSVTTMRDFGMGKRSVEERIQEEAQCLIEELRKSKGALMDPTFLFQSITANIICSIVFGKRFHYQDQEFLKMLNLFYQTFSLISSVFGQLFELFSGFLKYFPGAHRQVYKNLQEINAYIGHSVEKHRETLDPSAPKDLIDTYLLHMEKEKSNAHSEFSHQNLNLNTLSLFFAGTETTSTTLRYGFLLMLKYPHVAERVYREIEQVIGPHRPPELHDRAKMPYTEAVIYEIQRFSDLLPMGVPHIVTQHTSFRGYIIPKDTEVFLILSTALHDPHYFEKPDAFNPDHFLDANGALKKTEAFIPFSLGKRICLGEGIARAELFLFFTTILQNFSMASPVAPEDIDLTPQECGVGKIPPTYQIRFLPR
How it was run: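 E. coli membranes co-expressing CYP2B6 and NADPH-P450 reductase (50 pmol P450) incubated with 60 µM methoxyflavone test compound at 37 °C for 20 min. Reaction started after 1 min preincubation with NADPH-generating system (0.5 mM NADP+, 5 mM glucose 6-phosphate, 0.5 unit/mL glucose 6-phosphate dehydrogenase). Stopped with ice-cold CH3CN, then centrifuged. Supernatant analysed by LC-MS/MS (positive ESI); products reported as peak intensities, from two or three determinations.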

## COc1ccc(-c2cc(=O)c3ccccc3o2)cc1OC [3′,4′-dimethoxyflavone, reference compound]
Hela and SH-SY5Y cells
  prevention of decreases in cell viability caused by N-methyl-N′-nitro-N-nitrosoguanine: effectively prevent decreases in cell viability

## COc1ccccc1-c1cc(=O)c2ccccc2o1 [2′MeF, 2′-methoxyflavone]
CYP1A1
  formation of 2′Me255a (m/z 255 product): very low levels
CYP1A2
  formation of 2′Me255a (m/z 255 product): very low levels
CYP1B1.1
  formation of 2′Me239a (possibly 2′OHF): highly active
  formation of 2′Me255a (m/z 255 product): very low levels
CYP1B1.3
  formation of 2′Me239a (possibly 2′OHF): highly active
  formation of 2′Me255a (m/z 255 product): very low levels
CYP2B6
  formation of 2′Me239a (possibly 2′OHF): highly active
  formation of 2′Me255a (m/z 255 product): very low levels

## COc1ccc(-c2cc(=O)c3ccccc3o2)cc1 [4′MeF, 4′-methoxyflavone]
Hela and SH-SY5Y cells
  prevention of decreases in cell viability caused by N-methyl-N′-nitro-N-nitrosoguanine: effectively prevent decreases in cell viability
